Measurements gathered from unrelated publications.
Lines come from different studies, so protocols differ.
Target: Dual specificity protein kinase CLK3 (CLK3, Homo sapiens, UniProt P49761)
Technique: competition with immobilised ligand

CCN1CCN(Cc2ccc(C(=O)Nc3ccc(C)c(Oc4ccc5c(c4)CC(=O)N5)c3)cc2C(F)(F)F)CC1 — remaining binding (binding; 1 µM): 100%
C=CC(=O)N1CCC(C(=O)NCC(=O)N2CCN(c3nc(-c4cnc(N)nc4C(F)F)nc(N4CCOCC4)n3)CC2)CC1 — remaining binding (binding; 1 µM): 97%
COc1cc(Nc2nccc(-c3cnn4nc(OC)ccc34)n2)cc(C(F)(F)F)c1 — remaining binding (binding; 1 µM): 92%
O=C(c1ccc(Nc2ncc(Cl)c(-c3ccc(Cl)s3)n2)cc1)N1CCC(N2CCCC2)CC1 — remaining binding (binding; 1 µM): 15%
Nc1c(C(=O)NCc2ccc(C(=O)NCCCC3CCCCC3)cc2)cnn1-c1ccccc1 — remaining binding (cell-free assay; 0.1 µM): 95%
O=C(c1ccc(Nc2nccc(-c3cc4ccccc4s3)n2)cc1)N1CCC(N2CCCC2)CC1 — remaining binding (binding; 1 µM): 73%
CO[C@@H](C)c1c(Nc2ccc([C@@H](N(C)C(=O)C3CCS(=O)(=O)CC3)C(F)(F)F)cc2)cnc2cc(Cl)nn12 — remaining binding (cell-free assay; 1 µM): 87%
O=C(NCC1CCOCC1)c1n[nH]cc1NC(=O)c1c(F)cccc1F — remaining binding (binding; 1 µM): 64%
COc1cnc(Nc2cccc(S(N)(=O)=O)c2)nc1N1CCN(c2ccccc2)C(=O)C1 — remaining binding (binding; 1 µM): 100%
CN(C(=O)c1ccccc1)c1cc(N(C)c2ccc3c(c2)CCc2ccc(C(=O)NCCN4CCOCC4)cc2C3=O)ccc1F — remaining binding (cell-free assay; 1 µM): 100%
COc1ncc2cc3ccccc3nc2c1C#N — remaining binding (cell-free assay; 5 µM): 94%
O=C(c1ccc(Nc2ncc(Cl)c(-c3cc4ccccc4s3)n2)cc1)N1CCC(N2CCCC2)CC1 — remaining binding (binding; 1 µM): 7.4%
CS(=O)(=O)c1cc(C2(NC(=O)c3cncc4c3cnn4-c3ccc(F)cc3)CC2)ccn1 — remaining binding (cell-free assay; 1 µM): 86%
c1cncc(-c2cccc(Nc3nccc(NC4CCCCC4)n3)c2)c1 — remaining binding (binding; 10 µM): 57%
